Assay results published in ChEMBL document CHEMBL1133066, “Design and synthesis of novel pyrrolobenzodiazepine (PBD) prodrugs for ADEPT and GDEPT” (Bioorg Med Chem Lett, 2000).
pIC50: −log10 of the molar value.

Key:
[1] = tested on: LS174T; assay: Tested for the cytotoxicity in LS174T cells; 0.001-0.01; type: functional, cell-based; settings: Homo sapiens
[2] = tested on: LS174T; assay: Parent […] tested for the cytotoxicity in LS174T cells; type: functional, cell-based; settings: Homo sapiens
[3] = tested on: LS174T; assay: Tested for the cytotoxicity in LS174T cells before activation by enzyme nitroreductase/NADH; type: functional, cell-based; settings: Homo sapiens
Procedure, shortened: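 LS174T adenocarcinoma cells were seeded at 2000 cells/well and treated with various prodrug concentrations for 1 h without enzyme. They were washed and incubated for 3 days. IC50 is the dose inhibiting growth by 50% relative to drug-free controls.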

[4] = tested on: LS174T; assay: The compound was evaluated for Activation Factor; type: functional, Homo sapiens
[5] = tested on: LS174T; assay: Tested for the cytotoxicity in LS174T cells after activation by enzyme nitroreductase/NADH; type: functional, cell-based; settings: Homo sapiens
Procedure, shortened: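 Human adenocarcinoma LS174T cells were seeded at 2000 cells/well and exposed to a range of prodrug concentrations together with nitroreductase and NADH cofactor for 1 h. Cells were washed and grown for 3 days. IC50 is the prodrug dose giving 50% growth inhibition versus drug-free controls.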

| SMILES | pIC50 [1] | pIC50 [2] | pIC50 [3] | Activation Factor [4] | pIC50 [5] |
| --- | --- | --- | --- | --- | --- |
| C/C=C1/C[C@H]2C=Nc3cc(OCc4ccccc4)c(OC)cc3C(=O)N2C1 | 8.00 | – | – | – | – |
| COc1cc2c(cc1OCc1ccccc1)N(C(=O)OCc1ccc([N+](=O)[O-])cc1)[C@@H](O)[C@@H]1CCCN1C2=O | – | 8.10 | < 3.30 | >100 | 5.30 |
| C/C=C1/C[C@H]2[C@H](O)N(C(=O)OCc3ccc([N+](=O)[O-])cc3)c3cc(OCc4ccccc4)c(OC)cc3C(=O)N2C1 | – | 9.00 | 4.06 | 13.5 | 5.19 |
| COc1cc2c(cc1OCCCOc1cc3c(cc1OC)C(=O)N1CCC[C@H]1[C@H](O)N3C(=O)OCc1ccc([N+](=O)[O-])cc1)N(C(=O)OCc1ccc([N+](=O)[O-])cc1)[C@@H](O)[C@@H]1CCCN1C2=O | – | 9.30 | 3.67 | 15.7 | 4.86 |
